ChEMBL document CHEMBL1933026, “Synthesis and biological evaluation of molecular probes based on the 9-methylstreptimidone derivative DTCM-glutarimide” (Bioorg Med Chem Lett, 2012)
≈ marks a conversion by molar mass, not a printed value. Calls of active or inactive are those of the source. The rule behind the calls is not given here.

Columns and labels:
[1] = test system: RAW264.7; experiment: Inhibition of LPS-induced NF-kappaB activation in mouse RAW264.7 cells at 3 ug/ml treated 2 hrs before LPS challenge measured after 30 mins by electrophoretic mobility shift assay; format: cell-based
How it was run: (§1)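 RAW264.7 cells pretreated 2 h, then stimulated with LPS for 30 min. Nuclear extracts prepared by the Andrews–Faller method. 5 µg protein incubated 20 min at RT with poly(dI-dC) and a ³²P-labelled NF-κB oligonucleotide in Tris-HCl pH 7.0 buffer with NaCl, EDTA, DTT, glycerol and NP-40. Complexes resolved on a 4% native polyacrylamide gel in TBE.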

[2] = test system: RAW264.7; experiment: Inhibition of LPS-induced NF-kappaB activation in mouse RAW264.7 cells at 10 ug/ml treated 2 hrs before LPS challenge measured after 30 mins by electrophoretic mobility shift assay; format: cell-based; how it was run: as §1
[3] = test system: RAW264.7; experiment: Antiinflammatory activity in mouse RAW264.7 cells assessed as inhibition of LPS-induced iNOS expression at 0.3 to 3 ug/ml treated 2 hrs before LPS challenge measured after 24 hrs by Western blotting; format: functional, cell-based
How it was run: (§2)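 RAW264.7 cells in DMEM with 10% FBS. Incubated with or without compound for 2 h, then stimulated with LPS 1 µg/ml for 24 h. Total cell lysates analysed for iNOS protein by Western blotting.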

[4] = test system: RAW264.7; experiment: Antiinflammatory activity in mouse RAW264.7 cells assessed as inhibition of LPS-induced NO production treated for 2 hrs before LPS challenge measured after 20 hrs by Griess method; format: functional, cell-based
How it was run: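 RAW264.7 macrophages grown in DMEM with 10% FBS, seeded at 1 × 10⁵ cells/ml and used next day. Pretreated with compound 2 h, then stimulated with LPS […] for 20 h. Nitrite in the medium read with Griess reagent.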

[5] = (§3) Cytotoxicity against LPS-induced mouse RAW264.7 cells treated 2 hrs before LPS challenge measured after 20 hrs by MTT assay; format: cell-based; settings: mouse, LPS-induced RAW264.7 cells; read-out: ED50
How it was run: (§4)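 RAW264.7 cells seeded at 1 × 10⁵ cells/ml and treated the next day with compound for 2 h, followed by LPS for 20 h. MTT solution then added and cells held 4 h at 37 °C in 5% CO₂. Viability read as absorbance at 570 nm.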

[6] = test system: RAW264.7; experiment: Antiinflammatory activity in mouse RAW264.7 cells assessed as inhibition of LPS-induced iNOS expression at 1 to 10 ug/ml treated 2 hrs before LPS challenge measured after 24 hrs by Western blotting; format: functional, cell-based; how it was run: as §2
[7] = test system: RAW264.7; experiment: as §3; format: cell-based; settings: Mus musculus, RAW264.7; how it was run: as §4

Structure (SMILES)	inhibition [1]	inhibition [2]	inhibition [3]	IC50 [4] [µg/mL]	CC50 at 20 h [5] [µg/mL]	inhibition [6]	IC50 [7] [µg/mL]
CCCCCCCCCCCCSC(=O)CC1CC(=O)NC(=O)C1	inactive	inactive	Active				
O=C(CCCC[C@@H]1SC[C@@H]2NC(=O)N[C@@H]21)NCCCCCCCCCCCCNC(=O)CC1CC(=O)NC(=O)C1				> 30	> 30		
O=C(CCCC[C@@H]1SC[C@@H]2NC(=O)N[C@@H]21)NCCCCCCCCCCCCSC(=O)CC1CC(=O)NC(=O)C1	inactive	inactive		5 (≈ 8.38 µM)	> 30	Active	> 30
O=C(CCCC[C@@H]1SC[C@@H]2NC(=O)N[C@@H]21)NCCSC(=O)CC1CC(=O)NC(=O)C1				> 30	> 30		
[N-]=[N+]=Nc1ccc(C(=O)NCCCCCCCCCCCCSC(=O)CC2CC(=O)NC(=O)C2)cc1	inactive	inactive		4.5 (≈ 8.73 µM)	> 30	Active	> 30
